Tested on: U2OS
Assay: Multiplex assay against U2OS
Assay type: toxicity, cell-based
Settings: human
Outline: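 Compound was added to live cells that had been stained at seeding with Hoechst33342, BioTracker Green Microtubule Cytoskeleton Dye, MitoTracker Red and Annexin V Alexa Fluor 680, and imaging followed on a CQ1 microscope at 37°C and 5% CO2. CellPathfinder machine-learning gating divided cells into Hoechst high-intensity objects or normal cells, normal cells into healthy, pyknosed or fragmented nuclei, and pyknosed cells into mitotic or apoptotic. Tubulin, mitochondrial-mass and membrane-permeability phenotypes are per cents of healthy-nucleus cells.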

[1] = 12 h, 1 µM, compound concentration 1 uM, replicate 1
[2] = 12 h, 1 µM, compound concentration 1 uM, replicate 2
[3] = 12 h, 10 µM, compound concentration 10 uM, replicate 1
[4] = 12 h, 10 µM, compound concentration 10 uM, replicate 2
[5] = 24 h, 1 µM, compound concentration 1 uM, replicate 1
[6] = 24 h, 1 µM, compound concentration 1 uM, replicate 2
[7] = 24 h, 10 µM, compound concentration 10 uM, replicate 1
[8] = 24 h, 10 µM, compound concentration 10 uM, replicate 2
[9] = 48 h, 1 µM, compound concentration 1 uM, replicate 1
[10] = 48 h, 1 µM, compound concentration 1 uM, replicate 2
[11] = 48 h, 10 µM, compound concentration 10 uM, replicate 1
[12] = 48 h, 10 µM, compound concentration 10 uM, replicate 2

Cn1cc(C(=O)OCC2CCN(CCNS(C)(=O)=O)CC2)c2ccccc21
Population Apoptotic (%) [1]: 73% | Population Fragmented Nuclei (%) [1]: 27% | Population Healthy Nuclei (%) [1]: 63% | Population Hoechst High Intensity Objects (%) [1]: 3% | Population Membrane Permeable-Phenotype (%) [1]: 7% | Population Mitochondria Different-Phenotype (%) [1]: 4% | Population Mitotic Cells (%) [1]: 26% | Population Normal (%) [1]: 96% | Population Pyknosed Nuclei (%) [1]: 8% | Population Tubulin-Different-Phenotype (%) [1]: 5% | Total Cell Count [1]: 226 | Population Apoptotic (%) [2]: 77% | Population Fragmented Nuclei (%) [2]: 20% | Population Healthy Nuclei (%) [2]: 71% | Population Hoechst High Intensity Objects (%) [2]: 0% | Population Membrane Permeable-Phenotype (%) [2]: 13% | Population Mitochondria Different-Phenotype (%) [2]: 5% | Population Mitotic Cells (%) [2]: 22% | Population Normal (%) [2]: 100% | Population Tubulin-Different-Phenotype (%) [2]: 6% | Total Cell Count [2]: 110 | Population Apoptotic (%) [3]: 53% | Population Fragmented Nuclei (%) [3]: 36% | Population Healthy Nuclei (%) [3]: 58% | Population Hoechst High Intensity Objects (%) [3]: 0% | Population Membrane Permeable-Phenotype (%) [3]: 10% | Population Mitochondria Different-Phenotype (%) [3]: 5% | Population Mitotic Cells (%) [3]: 46% | Population Normal (%) [3]: 99% | Population Pyknosed Nuclei (%) [3]: 5% | Population Tubulin-Different-Phenotype (%) [3]: 5% | Total Cell Count [3]: 252 | Population Apoptotic (%) [4]: 57% | Population Fragmented Nuclei (%) [4]: 18% | Population Healthy Nuclei (%) [4]: 76% | Population Hoechst High Intensity Objects (%) [4]: 1% | Population Membrane Permeable-Phenotype (%) [4]: 17% | Population Mitochondria Different-Phenotype (%) [4]: 13% | Population Mitotic Cells (%) [4]: 42% | Population Normal (%) [4]: 98% | Population Tubulin-Different-Phenotype (%) [4]: 9% | Total Cell Count [4]: 137 | Population Apoptotic (%) [5]: 95% | Population Fragmented Nuclei (%) [5]: 26% | Population Healthy Nuclei (%) [5]: 65% | Population Hoechst High Intensity Objects (%) [5]: 2% | Population Membrane Permeable-Phenotype (%) [5]: 4% | Population Mitochondria Different-Phenotype (%) [5]: 2% | Population Mitotic Cells (%) [5]: 4% | Population Normal (%) [5]: 97% | Population Pyknosed Nuclei (%) [5]: 8% | Population Tubulin-Different-Phenotype (%) [5]: 3% | Total Cell Count [5]: 263 | Population Apoptotic (%) [6]: 100% | Population Fragmented Nuclei (%) [6]: 17% | Population Healthy Nuclei (%) [6]: 78% | Population Hoechst High Intensity Objects (%) [6]: 0% | Population Membrane Permeable-Phenotype (%) [6]: 10% | Population Mitochondria Different-Phenotype (%) [6]: 5% | Population Mitotic Cells (%) [6]: 0% | Population Normal (%) [6]: 100% | Population Pyknosed Nuclei (%) [6]: 4% | Population Tubulin-Different-Phenotype (%) [6]: 6% | Total Cell Count [6]: 144 | Population Apoptotic (%) [7]: 92% | Population Fragmented Nuclei (%) [7]: 33% | Population Healthy Nuclei (%) [7]: 61% | Population Hoechst High Intensity Objects (%) [7]: 2% | Population Membrane Permeable-Phenotype (%) [7]: 11% | Population Mitochondria Different-Phenotype (%) [7]: 5% | Population Mitotic Cells (%) [7]: 7% | Population Normal (%) [7]: 97% | Population Pyknosed Nuclei (%) [7]: 4% | Population Tubulin-Different-Phenotype (%) [7]: 4% | Total Cell Count [7]: 281 | Population Apoptotic (%) [8]: 64% | Population Fragmented Nuclei (%) [8]: 16% | Population Healthy Nuclei (%) [8]: 73% | Population Hoechst High Intensity Objects (%) [8]: 1% | Population Membrane Permeable-Phenotype (%) [8]: 12% | Population Mitochondria Different-Phenotype (%) [8]: 8% | Population Mitotic Cells (%) [8]: 35% | Population Normal (%) [8]: 98% | Population Pyknosed Nuclei (%) [8]: 9% | Population Tubulin-Different-Phenotype (%) [8]: 8% | Total Cell Count [8]: 150 | Population Apoptotic (%) [9]: 91% | Population Fragmented Nuclei (%) [9]: 20% | Population Healthy Nuclei (%) [9]: 69% | Population Hoechst High Intensity Objects (%) [9]: 1% | Population Membrane Permeable-Phenotype (%) [9]: 8% | Population Mitochondria Different-Phenotype (%) [9]: 3% | Population Mitotic Cells (%) [9]: 8% | Population Normal (%) [9]: 98% | Population Pyknosed Nuclei (%) [9]: 9% | Population Tubulin-Different-Phenotype (%) [9]: 5% | Total Cell Count [9]: 372 | Population Apoptotic (%) [10]: 57% | Population Fragmented Nuclei (%) [10]: 13% | Population Healthy Nuclei (%) [10]: 75% | Population Hoechst High Intensity Objects (%) [10]: 2% | Population Membrane Permeable-Phenotype (%) [10]: 6% | Population Mitochondria Different-Phenotype (%) [10]: 5% | Population Mitotic Cells (%) [10]: 42% | Population Normal (%) [10]: 97% | Population Pyknosed Nuclei (%) [10]: 10% | Population Tubulin-Different-Phenotype (%) [10]: 4% | Total Cell Count [10]: 182 | Population Apoptotic (%) [11]: 88% | Population Fragmented Nuclei (%) [11]: 30% | Population Healthy Nuclei (%) [11]: 58% | Population Hoechst High Intensity Objects (%) [11]: 1% | Population Membrane Permeable-Phenotype (%) [11]: 9% | Population Mitochondria Different-Phenotype (%) [11]: 4% | Population Mitotic Cells (%) [11]: 11% | Population Normal (%) [11]: 98% | Population Pyknosed Nuclei (%) [11]: 10% | Population Tubulin-Different-Phenotype (%) [11]: 7% | Total Cell Count [11]: 341 | Population Apoptotic (%) [12]: 75% | Population Fragmented Nuclei (%) [12]: 9% | Population Healthy Nuclei (%) [12]: 79% | Population Hoechst High Intensity Objects (%) [12]: 3% | Population Membrane Permeable-Phenotype (%) [12]: 13% | Population Mitochondria Different-Phenotype (%) [12]: 6% | Population Mitotic Cells (%) [12]: 25% | Population Normal (%) [12]: 97% | Population Tubulin-Different-Phenotype (%) [12]: 5% | Total Cell Count [12]: 200

Source: ChEMBL document CHEMBL5058577, “EUbOPEN Chemogenomics Library 2 (Multiplex)” (2022)
